Active and inactive are the calls of the source. The rule behind the calls is not given here.
How the values were obtained:
[1] = tested on: MCF7; experiment: Induction of cell cycle arrest in human MCF7 cells assessed as accumulation of cells at S phase at 8.7 uM after 24 hrs by Propidium iodide staining based flow cytometric analysis (reference value: 23.75 +/- 1.87%); format: functional
[2] = tested on: MCF7; experiment: Induction of vacuolization in human MCF7 cells at 8.7 uM after 24 to 48 hrs in presence of early autophagy inhibitor, wortmannin by TEM analysis; format: functional, cell-based
[3] = tested on: MCF7; experiment: Antiproliferative activity against human MCF7 cells assessed as reduction in cell viability after 24 hrs by MTT assay; format: functional, cell-based; details: MCF7, 24 h
Procedure, shortened: (§1)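 Cells seeded at 4 × 10³/well for 24 h runs and for PC-3, or 2 × 10³/well for MCF-7 and HeLa 48 h runs, and attached overnight. Medium replaced with compound-containing medium for 24 or 48 h. MTT (4 mg mL⁻¹) added for the final 3 h, formazan dissolved in DMSO, absorbance read at 570 nm (reference 660 nm). IC₅₀ calculated from at least three independent experiments in duplicate, mean ± SE.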

[4] = tested on: MCF7; experiment: Antiproliferative activity against human MCF7 cells assessed as reduction in cell viability after 48 hrs by MTT assay; format: functional, cell-based; details: Homo sapiens, MCF7, 48 h; procedure, shortened: as §1
[5] = tested on: MCF7; experiment: Antiproliferative activity against human MCF7 cells assessed as reduction in cell growth in presence of early autophagy inhibitor, wortmannin by MTT assay; format: functional, cell-based
[6] = tested on: MCF7; experiment: Induction of apoptosis in human MCF7 cells assessed as increase in cleaved PARP level at 2.9 uM after 24 hrs by immunoblot analysis relative to control; format: functional
Procedure, shortened: (§2)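 Proteins run on SDS-PAGE, transferred to PVDF, blocked in 5% milk/PBS, primary antibody overnight at 4 °C (cleaved PARP, Bax, Bcl-2), secondary 1 h at room temperature. Reprobed for β-actin; densitometry corrected for loading.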

[7] = tested on: MCF7; experiment: Induction of cell cycle arrest in human MCF7 cells assessed as accumulation of cells at G0/G1 phase at 8.7 uM after 24 hrs by Propidium iodide staining based flow cytometric analysis (reference value: 47.8 +/- 0.42%); format: functional
[8] = tested on: HeLa; experiment: Antiproliferative activity against human HeLa cells assessed as reduction in cell viability after 24 hrs by MTT assay; format: functional, cell-based; procedure, shortened: as §1
[9] = tested on: MCF7; experiment: Induction of vacuolization in human MCF7 cells assessed as increase in LAMP1 expression at 8.7 uM by Western blot analysis relative to control; format: functional
Procedure, shortened: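 Lysates were cleared, run on SDS-PAGE and blotted to PVDF, then probed for LAMP1. Blocking was 5% milk in PBS, primary antibody overnight at 4 °C, secondary 1 h at room temperature. Blots were stripped, reprobed for β-actin, and densitometry was corrected for loading.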

[10] = tested on: MCF7; experiment: Anticlonogenic activity against human MCF7 cells assessed as proportion of colony forming cells at 11.6 uM incubated for 24 hrs followed by recovery period of 2 weeks by culturing cells in drug-free medium by crystal violet staining based assay relative to control; format: functional
Procedure, shortened: (§3)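 Cells (1 × 10⁶) plated, after 24 h given fresh medium with derivative at 1, 2, 3 or 4 μg mL⁻¹ for 24 h; then trypsinized, counted, 8 × 10² replated into two plates in compound-free medium. After 2 weeks fixed with 6.0% glutaraldehyde, stained with 0.5% crystal violet; colonies of ≥50 cells counted. Mean ± SE of three experiments in duplicate.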

[11] = tested on: MCF7; experiment: Induction of apoptosis in human MCF7 cells at 2.9 uM after 48 hrs by Annexin-V/7-AAD staining based flow cytometric analysis relative to control; format: functional
Procedure, shortened: (§4)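 MCF-7 cells treated 48 h, stained with annexin V and 7-AAD (Muse annexin V and dead cell kit), and apoptotic and necrotic fractions counted by flow cytometry. Mean ± SE of three independent experiments; ANOVA with Bonferroni post hoc test.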

[12] = tested on: MCF7; experiment: Induction of vacuolization in human MCF7 cells at 8.7 uM after 24 hrs in presence of 50 uM dynamin inhibitor, dynasore by light microscopic analysis; format: functional, cell-based
[13] = Cytotoxicity against human HDFa cells assessed as reduction in cell viability after 24 hrs by MTT assay; format: cell-based; procedure, shortened: as §1
[14] = tested on: MCF7; experiment: Induction of cell cycle arrest in human MCF7 cells assessed as accumulation of cells at G2/M phase at 2.9 uM after 24 hrs by Propidium iodide staining based flow cytometric analysis (reference value: 27 +/- 2.97%); format: functional
[15] = tested on: PC-3; experiment: Antiproliferative activity against human PC3 cells assessed as reduction in cell viability after 24 hrs by MTT assay; format: functional, cell-based; details: PC-3, 24 h; procedure, shortened: as §1
[16] = tested on: MCF7; experiment: Induction of cell cycle arrest in human MCF7 cells assessed as accumulation of cells at S phase at 2.9 uM after 24 hrs by Propidium iodide staining based flow cytometric analysis (reference value: 23.75 +/- 1.87%); format: functional
[17] = tested on: MCF7; experiment: Antiproliferative activity against human MCF7 cells assessed as reduction in cell viability at 8.7 uM after 24 hrs in presence of 0.5 uM actin dynamics inhibitor, cytochalasin-D by MTT assay; format: functional, cell-based
[18] = tested on: MCF7; experiment: Induction of endocytosis in human MCF7 cells at 2.9 to 8.7 uM after 24 hrs by lucifer yellow staining based fluorescence microscopic analysis; format: functional, cell-based
Procedure, shortened: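 MCF-7 cells treated 24 h with 2.9 or 8.7 μM derivative, stained with 75 μM Lucifer Yellow, washed, and examined by fluorescence microscopy at 1000×.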

[19] = tested on: PC-3; experiment: Antiproliferative activity against human PC3 cells assessed as reduction in cell viability after 48 hrs by MTT assay; format: functional, cell-based; details: PC-3, 48 h; procedure, shortened: as §1
[20] = tested on: MCF7; experiment: Induction of apoptosis in human MCF7 cells assessed as increase in Bax level at 2.9 uM after 24 hrs by immunoblot analysis relative to control; format: functional; procedure, shortened: as §2
[21] = tested on: MCF7; experiment: Induction of apoptosis in human MCF7 cells assessed as reduction in Bcl-2 expression at 8.7 uM after 24 hrs by immunoblot analysis relative to control; format: functional; procedure, shortened: as §2
[22] = tested on: MCF7; experiment: Induction of vacuolization in human MCF7 cells at 8.7 uM after 24 hrs in presence of 10 uM Na+/H+ exchange inhibitor, amiloride by light microscopic analysis; format: functional, cell-based
[23] = tested on: HeLa; experiment: Cell cycle arrest in human HeLa cells assessed as reduction in cell population at G2/M phase at 2.9 to 8.7 uM after 24 hrs by propidium iodide staining based flow cytometric analysis; format: functional
[24] = tested on: MCF7; experiment: Induction of apoptosis in human MCF7 cells assessed as increase in cleaved PARP level at 8.7 uM after 24 hrs by immunoblot analysis relative to control; format: functional; procedure, shortened: as §2
[25] = tested on: HeLa; experiment: Anticlonogenic activity against human HeLa cells assessed as reduction in colony formation at 2.9 to 11.6 uM incubated for 24 hrs followed by recovery period of 2 weeks by culturing cells in drug-free medium by crystal violet staining based assay; format: functional, cell-based; procedure, shortened: as §3
[26] = Cytotoxicity against human HDFa cells assessed as reduction in cell viability after 48 hrs by MTT assay; format: cell-based; procedure, shortened: as §1
[27] = tested on: MCF7; experiment: Anticlonogenic activity against human MCF7 cells assessed as reduction in colony formation at 2.9 to 11.6 uM incubated for 24 hrs followed by recovery period of 2 weeks by culturing cells in drug-free medium by crystal violet staining based assay; format: functional, cell-based; procedure, shortened: as §3
[28] = tested on: MCF7; experiment: Induction of apoptosis in human MCF7 cell at 8.7 uM after 48 hrs by Annexin-V/7-AAD staining based flow cytometric analysis relative to control; format: functional; procedure, shortened: as §4
[29] = tested on: MCF7; experiment: Antiproliferative activity against human MCF7 cells assessed as reduction in cell viability at 8.7 uM after 24 hrs in presence of 50 uM dynamin inhibitor, dynasore by MTT assay relative to control; format: functional, cell-based

SMILES | Activity [1] | Activity [2] | IC50 [3] | IC50 [4] | inhibition [5] | fold change (FC) [6] | Activity [7] | IC50 [8] | fold change (FC) [9] | Activity [10] | fold change (FC) [11] | Activity [12] | IC50 [13] | Activity [14] | IC50 [15] | Activity [16] | inhibition [17] | Activity [18] | IC50 [19] | fold change (FC) [20] | also measured
CC(=O)c1c(O)c(C)c(O)c2c1OC1=Cc3onc(C)c3C(=O)C12C (racemic) | 8.35% | Active | 3.1 µM | 2.9 µM | Active | 3.6 | 75.45% | 1 µM | 1.8 | <50% | 2 | inactive | > 10 µM | 16.2% | 3.4 µM | 10.1% | Active | Active | 2.8 µM | 1.02 | fold change (FC) [21]: 0.3; Activity [22]: Active; Activity [23]: Active; fold change (FC) [24]: 4.5; inhibition [25]: Active; IC50 [26]: 5.9 µM; inhibition [27]: Active; fold change (FC) [28]: 3; inhibition [29]: Active
CC(=O)c1c(O)c(C)c(O)c2c1OC1=Cc3onc(C)c3C(=O)[C@]12C | 7.25% | Active | 3.2 µM | 2.5 µM | Active | 4.4 | 75.7% | 1 µM | 5.1 | <50% | 2 | inactive | 9.2 µM | 16.4% | 3.2 µM | 11.15% | Active | Active | 3.1 µM | 1.3 | fold change (FC) [21]: 0.2; Activity [22]: Active; Activity [23]: Active; fold change (FC) [24]: 4.1; inhibition [25]: Active; IC50 [26]: 3 µM; inhibition [27]: Active; fold change (FC) [28]: 3; inhibition [29]: Active

Reference: ChEMBL document CHEMBL4334455, “Synthesis of Usnic Acid Derivatives and Evaluation of Their Antiproliferative Activity against Cancer Cells” (J Nat Prod, 2019)
